In the library only some 3.3% were active in any assay of this set; here they are far more common.
E-selectin induc – induces E-selectin expression in human endothelial cells. hit rate 0.37% among 260,000. HUVEC E-selectin immunofluorescence imaging; normalized: neutral wells 0, TNF-alpha wells 100. AID 686992. activation, % at 7.58 µM. P16581;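 active = mean E-selectin-positive cell signal at least 10% of the positive control, reached in at least 60% of replicates, without over 20% cell loss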
Target sequence (P16581 whole entry, looked up): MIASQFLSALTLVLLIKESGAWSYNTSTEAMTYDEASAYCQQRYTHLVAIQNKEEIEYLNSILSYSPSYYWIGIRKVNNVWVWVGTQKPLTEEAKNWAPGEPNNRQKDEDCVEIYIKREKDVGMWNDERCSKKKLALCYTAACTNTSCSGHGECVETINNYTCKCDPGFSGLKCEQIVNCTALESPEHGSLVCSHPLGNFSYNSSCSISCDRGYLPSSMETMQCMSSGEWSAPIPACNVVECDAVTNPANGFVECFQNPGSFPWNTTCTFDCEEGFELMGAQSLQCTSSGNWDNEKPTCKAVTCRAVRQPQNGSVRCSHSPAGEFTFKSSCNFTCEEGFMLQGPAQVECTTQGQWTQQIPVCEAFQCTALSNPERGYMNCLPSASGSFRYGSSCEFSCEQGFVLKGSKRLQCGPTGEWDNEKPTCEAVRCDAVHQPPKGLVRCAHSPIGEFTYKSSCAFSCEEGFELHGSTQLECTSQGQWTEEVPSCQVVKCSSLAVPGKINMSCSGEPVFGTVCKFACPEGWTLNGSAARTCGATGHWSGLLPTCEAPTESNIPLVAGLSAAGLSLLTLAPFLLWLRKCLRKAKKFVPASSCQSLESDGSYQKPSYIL
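System: HUVEC / Compound: single concentration / Signal: immunofluorescence imaging / Read-out: percent E-selectin-positive cells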
FGF22 binding – binders of recombinant human FGF22 by thermal shift | activity (Tm shift, normalised), % at 9.99 µM | hit rate 1.5% among 340,000 | SYPRO orange fluorescence; percent of sucrose octasulfate shift, DMSO zero;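 active = mean Tm shift, scaled 0 neutral to 100 positive control, at about 1.3% or above, every replicate too, limit read from the data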
XiGFP reactiv – activators of X-chromosome reactivation in mouse fibroblasts; XiGFP mouse fibroblasts, % GFP-positive cells imaging, 3 d; cells co-treated with 5-aza-dC sensitizer; scaled so ellipticine positive control = 100%; activation, % at 7.58 µM; hit rate 0.055% among 360,000; AID 743238;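 active = mean normalized replicate activation at least 10% and every replicate at or above 10%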
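Assay system – SV40-immortalized XiGFP fibroblast cells, line 68-5-11 · Buffer or medium – DMEM supplemented with 5-aza-dC as sensitizing agent · Dosing – one concentration, pinned · Benchmarks – positive control ellipticine, 6 µM final · Times – 3 days compound exposure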
DENV2 CPE – inhibitors of DENV2 cytopathic effect | DENV2-infected cells, cytopathic effect rescue, plate reader | CPE inhibition, % at 9.99 µM | hit rate 1.7% among 350,000; in the data active = CPE inhibition above about 20%, passing the limit was not always enough; tested in BHK-21 cells
PglD DTNB – inhibitors of Campylobacter jejuni PglD acetyltransferase. purified PglD enzyme, DTNB colorimetric CoA detection. inhibition, % at 12.5 µM. hit rate 0.098% among 360,000. AID 602405; in the data active = inhibition above about 16%, passing the limit was not always enough
C2C12 statin – suppression of simvastatin myotoxicity; C2C12 myotubes + simvastatin, ATP luminescence, 48 h; scaled: DMSO 0, geranylgeraniol control 100; rescue of ATP level, % at 7.49 µM; hit rate 0.78% among 330,000;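 active = mean ATP rescue above about 67%, or every replicate alone reaching that limit, limit read from the data, passing the limit was not always enough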;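 note: myotubes were challenged with 10 µM simvastatin during compound exposure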
A number is an active result.

Nc1cccc2c1C(=O)N(C(=O)c1cccc(S(=O)(=O)N3CCCC3)c1)C2=O was read as PglD DTNB inactive and C2C12 statin 138.
For O=C(NC1CCCC1)[C@H]1[C@H](CO)[C@H]2Cn3c(ccc(C4=CCCCC4)c3=O)[C@@H]1N2CC1CC1 the results were E-selectin induc inactive, FGF22 binding inactive, XiGFP reactiv inactive, DENV2 CPE inactive, PglD DTNB inactive and C2C12 statin inactive.
For C[C@@H]1CN([C@@H](C)CO)C(=O)c2cc(N(C)C)ccc2O[C@H]1CN(C)C(=O)Nc1ccc2c(c1)OCO2 the results were E-selectin induc inactive, FGF22 binding inactive, XiGFP reactiv inactive, DENV2 CPE 40, PglD DTNB inactive and C2C12 statin inactive.
Screening C[C@@H]1CN([C@H](C)CO)C(=O)Cc2cc(NC(=O)C3CC3)ccc2O[C@H]1CN(C)C(=O)Nc1ccccc1 returned E-selectin induc inactive, FGF22 binding inactive, XiGFP reactiv inactive, DENV2 CPE 105.0, PglD DTNB inactive and C2C12 statin inactive.
CS(=O)(=O)N1[C@@H](CO)[C@@H](c2ccccc2)C12CN(Cc1cc(F)ccc1F)C2 was read as E-selectin induc inactive, FGF22 binding inactive, XiGFP reactiv inactive and DENV2 CPE 40.1.
`COc1ccc(CNS(=O)(=O)c2ccc3c(c2)C(C)(C)C(=O)N3C)cc1` gave E-selectin induc 127, FGF22 binding inactive, XiGFP reactiv inactive, DENV2 CPE inactive, PglD DTNB inactive and C2C12 statin inactive.
COc1cc(C(=O)N[C@@H](C)C(=O)N2CCC3(CC2)NCCc2[nH]cnc23)cc(OC)c1OC was read as FGF22 binding inactive, XiGFP reactiv inactive, DENV2 CPE inactive, PglD DTNB inactive and C2C12 statin inactive.
For Cc1ccc(C(=O)OCC(=O)Nc2ccccc2C(F)(F)F)cc1S(=O)(=O)N1CCCCC1 the results were E-selectin induc inactive, FGF22 binding inactive, XiGFP reactiv inactive, DENV2 CPE 101.1, PglD DTNB inactive and C2C12 statin inactive.
Screening CCOC(=O)n1c(=O)n(Cc2c(Cl)cccc2Cl)c2ccccc21 returned C2C12 statin 175.
CCOC(=O)CSc1nnc(CNC(=O)c2ccc(OC)cc2OC)n1-c1ccc(OC)cc1 was read as PglD DTNB inactive and C2C12 statin inactive.
`Cc1ccc(S(=O)(=O)N(C)C[C@@H]2Oc3c(NS(=O)(=O)c4ccc(Cl)cc4)cccc3C(=O)N([C@@H](C)CO)C[C@H]2C)cc1` gave E-selectin induc 49, FGF22 binding inactive, XiGFP reactiv inactive, DENV2 CPE inactive, PglD DTNB inactive and C2C12 statin inactive.
Screening CN(C)CCCNC(=O)C[C@@H]1CC[C@@H]2[C@@H](COc3ccc(NC(=O)c4cccc(F)c4)cc3C(=O)N2C)O1 returned E-selectin induc inactive, XiGFP reactiv inactive, DENV2 CPE inactive, PglD DTNB inactive and C2C12 statin inactive.
`O=C(N/N=C/c1ccc(O)c(O)c1)C1CC1` gave FGF22 binding inactive, XiGFP reactiv inactive, DENV2 CPE inactive and PglD DTNB inactive.
`N#CC(CC(=O)c1ccc(Cl)cc1)c1ccccc1` (stereo not given) gave E-selectin induc inactive, FGF22 binding inactive, XiGFP reactiv inactive and DENV2 CPE inactive.
CCOC(=O)c1c[nH]c2nc(C)ccc2c1=O was read as FGF22 binding 43, XiGFP reactiv inactive and DENV2 CPE inactive.
For CO[C@@H]1CN(C)C(=O)c2ccc(NC(=O)c3ccc(F)cc3)cc2OC[C@@H](C)NC[C@@H]1C the results were E-selectin induc inactive, XiGFP reactiv inactive and DENV2 CPE inactive.
`O=C(O)C1Cn2c(nc3c(c2=O)C2(CCCC2)Cc2ccccc2-3)S1` (stereo not given) gave FGF22 binding 43, XiGFP reactiv inactive, DENV2 CPE inactive, PglD DTNB inactive and C2C12 statin inactive.
Screening C[C@@H]1CN([C@H](C)CO)C(=O)c2cc(NS(=O)(=O)c3ccc(F)cc3)ccc2O[C@@H]1CN(C)C(=O)Nc1ccccc1 returned E-selectin induc inactive, FGF22 binding inactive, XiGFP reactiv inactive, DENV2 CPE inactive, PglD DTNB inactive and C2C12 statin inactive.
Screening CCCNC(=O)C1(C)CCCN(C(=O)C2(c3ccc(Cl)cc3)CCCC2)C1 (stereo not given) returned E-selectin induc inactive, FGF22 binding inactive, XiGFP reactiv inactive, DENV2 CPE inconclusive, PglD DTNB inactive and C2C12 statin inactive.
`O=C(Cc1cc(C(=O)O)c2ccccc2n1)Nc1ccccc1` gave FGF22 binding inactive, XiGFP reactiv inactive, DENV2 CPE inactive, PglD DTNB inactive and C2C12 statin inactive.
